# Source: ChEMBL document CHEMBL2057083, “Development of new carbon-11 labelled radiotracers for imaging GABAA- and GABAB-benzodiazepine receptors” (Bioorg Med Chem, 2012)
# How the values were obtained:
# [1] = Lipophilicity, log D in octanol/buffer at pH 7.4 by shake-flask method
# Rattus norvegicus [2] = experiment: Biodistribution in Sprague-Dawley rat cortex (rest) at 37 MBq, iv measured 5 mins post injection; type: ADME, organism-based; details: in vivo
# Rattus norvegicus [3] = experiment: Biodistribution in Sprague-Dawley rat hipothalamus at 37 MBq, iv measured 15 mins post injection; type: ADME, organism-based, Hypothalamus; details: in vivo, 0.25 h
# Method in brief: (§1)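 Conscious rats received the radiotracer by tail-vein injection and were killed by decapitation at the stated time. Brains were removed, and regions were excised, blotted, weighed and counted for radioactivity. Uptake is given as decay-corrected %ID/g.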
# Blood [4] = experiment: Biodistribution in Sprague-Dawley rat blood at 37 MBq, iv measured 5 mins post injection; type: ADME, organism-based; details: in vivo
# Cerebellum [5] = experiment: Biodistribution in Sprague-Dawley rat cerebellum at 37 MBq, iv measured 2 mins post injection; type: ADME, organism-based; details: in vivo
# Thalamus [6] = experiment: Biodistribution in Sprague-Dawley rat thalamus at 37 MBq, iv measured 60 mins post injection; type: ADME, organism-based; details: in vivo, 1 h; method in brief: as §1
# Cerebellum [7] = experiment: Biodistribution in Sprague-Dawley rat cerebellum at 37 MBq, iv measured 5 mins post injection; type: ADME, organism-based; details: in vivo
# Blood [8] = experiment: Biodistribution in Sprague-Dawley rat blood at 37 MBq, iv measured 15 mins post injection; type: ADME, organism-based; details: in vivo, 0.25 h
# Rattus norvegicus [9] = experiment: Biodistribution in Sprague-Dawley rat cortex (rest) at 37 MBq, iv measured 15 mins post injection; type: ADME, organism-based; details: in vivo, 0.25 h
# Cerebellum [10] = experiment: Biodistribution in Sprague-Dawley rat cerebellum at 37 MBq, iv measured 15 mins post injection; type: ADME, organism-based; details: in vivo, 0.25 h
# Striatum [11] = experiment: Biodistribution in Sprague-Dawley rat striatum at 37 MBq, iv measured 30 mins post injection; type: ADME, organism-based; details: in vivo, 0.5 h
# Blood [12] = experiment: Biodistribution in Sprague-Dawley rat blood at 37 MBq, iv measured 30 mins post injection; type: ADME, organism-based; details: in vivo, 0.5 h
# Thalamus [13] = experiment: Biodistribution in Sprague-Dawley rat thalamus at 37 MBq, iv measured 5 mins post injection; type: ADME, organism-based; details: in vivo; method in brief: as §1
# Rattus norvegicus [14] = experiment: Biodistribution in Sprague-Dawley rat cortex (front) at 37 MBq, iv measured 5 mins post injection; type: ADME, organism-based; details: in vivo
# Striatum [15] = experiment: Biodistribution in Sprague-Dawley rat striatum at 37 MBq, iv measured 2 mins post injection; type: ADME, organism-based; details: in vivo
# Striatum [16] = experiment: Biodistribution in Sprague-Dawley rat striatum at 37 MBq, iv measured 60 mins post injection; type: ADME, organism-based; details: in vivo, 1 h
# Brain [17] = experiment: Biodistribution in Sprague-Dawley rat rest of brain at 37 MBq, iv measured 15 mins post injection; type: ADME, organism-based; details: in vivo, 0.25 h
# Brain [18] = experiment: Biodistribution in Sprague-Dawley rat rest of brain at 37 MBq, iv measured 2 mins post injection; type: ADME, organism-based; details: in vivo
# Rattus norvegicus [19] = experiment: Biodistribution in Sprague-Dawley rat cortex (rest) at 37 MBq, iv measured 60 mins post injection; type: ADME, organism-based; details: in vivo, 1 h
# Brain [20] = experiment: Biodistribution in Sprague-Dawley rat rest of brain at 37 MBq, iv measured 5 mins post injection; type: ADME, organism-based; details: in vivo
# Rattus norvegicus [21] = experiment: Biodistribution in Sprague-Dawley rat cortex (front) at 37 MBq, iv measured 2 mins post injection; type: ADME, organism-based; details: in vivo
# Rattus norvegicus [22] = experiment: Biodistribution in Sprague-Dawley rat hipothalamus at 37 MBq, iv measured 60 mins post injection; type: ADME, organism-based, Hypothalamus; details: in vivo, 1 h; method in brief: as §1
# Thalamus [23] = experiment: Biodistribution in Sprague-Dawley rat thalamus at 37 MBq, iv measured 15 mins post injection; type: ADME, organism-based; details: in vivo, 0.25 h; method in brief: as §1
# Hippocampus [24] = experiment: Biodistribution in Sprague-Dawley rat hippocampus at 37 MBq, iv measured 2 mins post injection; type: ADME, organism-based; details: in vivo
# Cerebellum [25] = experiment: Biodistribution in Sprague-Dawley rat cerebellum at 37 MBq, iv measured 30 mins post injection; type: ADME, organism-based; details: in vivo, 0.5 h
# Cerebellum [26] = experiment: Biodistribution in Sprague-Dawley rat cerebellum at 37 MBq, iv measured 60 mins post injection; type: ADME, organism-based; details: in vivo, 1 h
# Hippocampus [27] = experiment: Biodistribution in Sprague-Dawley rat hippocampus at 37 MBq, iv measured 15 mins post injection; type: ADME, organism-based; details: in vivo, 0.25 h
# Hippocampus [28] = experiment: Biodistribution in Sprague-Dawley rat hippocampus at 37 MBq, iv measured 60 mins post injection; type: ADME, organism-based; details: in vivo, 1 h
# Rattus norvegicus [29] = experiment: Biodistribution in Sprague-Dawley rat cortex (front) at 37 MBq, iv measured 60 mins post injection; type: ADME, organism-based; details: in vivo, 1 h
# Thalamus [30] = experiment: Biodistribution in Sprague-Dawley rat thalamus at 37 MBq, iv measured 30 mins post injection; type: ADME, organism-based; details: in vivo, 0.5 h; method in brief: as §1
# Brain [31] = experiment: Biodistribution in Sprague-Dawley rat rest of brain at 37 MBq, iv measured 60 mins post injection; type: ADME, organism-based; details: in vivo, 1 h
# Hippocampus [32] = experiment: Biodistribution in Sprague-Dawley rat hippocampus at 37 MBq, iv measured 5 mins post injection; type: ADME, organism-based; details: in vivo
# Brain [33] = experiment: Biodistribution in Sprague-Dawley rat rest of brain at 37 MBq, iv measured 30 mins post injection; type: ADME, organism-based; details: in vivo, 0.5 h
# Rattus norvegicus [34] = experiment: Biodistribution in Sprague-Dawley rat cortex (front) at 37 MBq, iv measured 15 mins post injection; type: ADME, organism-based; details: in vivo, 0.25 h
# Rattus norvegicus [35] = experiment: Biodistribution in Sprague-Dawley rat cortex (rest) at 37 MBq, iv measured 30 mins post injection; type: ADME, organism-based; details: in vivo, 0.5 h
# Rattus norvegicus [36] = experiment: Biodistribution in Sprague-Dawley rat cortex (rest) at 37 MBq, iv measured 2 mins post injection; type: ADME, organism-based; details: in vivo
# Rattus norvegicus [37] = experiment: Biodistribution in Sprague-Dawley rat cortex (front) at 37 MBq, iv measured 30 mins post injection; type: ADME, organism-based; details: in vivo, 0.5 h
# Thalamus [38] = experiment: Biodistribution in Sprague-Dawley rat thalamus at 37 MBq, iv measured 2 mins post injection; type: ADME, organism-based; details: in vivo
# Striatum [39] = experiment: Biodistribution in Sprague-Dawley rat striatum at 37 MBq, iv measured 15 mins post injection; type: ADME, organism-based; details: in vivo, 0.25 h
# Blood [40] = experiment: Biodistribution in Sprague-Dawley rat blood at 37 MBq, iv measured 60 mins post injection; type: ADME, organism-based; details: in vivo, 1 h
# Rattus norvegicus [41] = experiment: Biodistribution in Sprague-Dawley rat hipothalamus at 37 MBq, iv measured 30 mins post injection; type: ADME, organism-based, Hypothalamus; details: in vivo, 0.5 h; method in brief: as §1
# Striatum [42] = experiment: Biodistribution in Sprague-Dawley rat striatum at 37 MBq, iv measured 5 mins post injection; type: ADME, organism-based; details: in vivo
# Blood [43] = experiment: Biodistribution in Sprague-Dawley rat blood at 37 MBq, iv measured 2 mins post injection; type: ADME, organism-based; details: in vivo
# Rattus norvegicus [44] = experiment: Biodistribution in Sprague-Dawley rat hipothalamus at 37 MBq, iv measured 2 mins post injection; type: ADME, organism-based, Hypothalamus; details: in vivo
# Hippocampus [45] = experiment: Biodistribution in Sprague-Dawley rat hippocampus at 37 MBq, iv measured 30 mins post injection; type: ADME, organism-based; details: in vivo, 0.5 h
# Rattus norvegicus [46] = experiment: Biodistribution in Sprague-Dawley rat hipothalamus at 37 MBq, iv measured 5 mins post injection; type: ADME, organism-based, Hypothalamus; details: in vivo; method in brief: as §1
structure (smiles),measurement,setting,value
Cc1nc(O[11CH3])ccc1-c1cccc2c(N)c3c(nc12)CN(C1CCC1)C3=O,logD,[1],4.12
CC(NCCC(c1ccccc1)c1ccccc1)c1ccc(O[11CH3])c(Cl)c1 (racemic),Drug uptake,Rattus norvegicus [2],0.13 % ID/g
same,Drug uptake,Rattus norvegicus [3],0.1 % ID/g
same,Drug uptake,Blood [4],0.12 % ID/g
same,Drug uptake,Cerebellum [5],0.13 % ID/g
same,Drug uptake,Thalamus [6],0.14 % ID/g
same,Drug uptake,Cerebellum [7],0.14 % ID/g
same,Drug uptake,Blood [8],0.87 % ID/g
same,Drug uptake,Rattus norvegicus [9],0.13 % ID/g
same,Drug uptake,Cerebellum [10],0.12 % ID/g
same,Drug uptake,Striatum [11],0.12 % ID/g
same,Drug uptake,Blood [12],0.09 % ID/g
same,Drug uptake,Thalamus [13],0.12 % ID/g
same,Drug uptake,Rattus norvegicus [14],0.13 % ID/g
same,Drug uptake,Striatum [15],0.1 % ID/g
same,Drug uptake,Striatum [16],0.11 % ID/g
same,Drug uptake,Brain [17],0.11 % ID/g
same,Drug uptake,Brain [18],0.1 % ID/g
same,Drug uptake,Rattus norvegicus [19],0.13 % ID/g
same,Drug uptake,Brain [20],0.11 % ID/g
same,Drug uptake,Rattus norvegicus [21],0.12 % ID/g
same,Drug uptake,Rattus norvegicus [22],0.11 % ID/g
same,Drug uptake,Thalamus [23],0.13 % ID/g
same,Drug uptake,Hippocampus [24],0.08 % ID/g
same,Drug uptake,Cerebellum [25],0.13 % ID/g
same,Drug uptake,Cerebellum [26],0.11 % ID/g
same,Drug uptake,Hippocampus [27],0.1 % ID/g
same,Drug uptake,Hippocampus [28],0.11 % ID/g
same,Drug uptake,Rattus norvegicus [29],0.13 % ID/g
same,Drug uptake,Thalamus [30],0.12 % ID/g
same,Drug uptake,Brain [31],0.11 % ID/g
same,Drug uptake,Hippocampus [32],0.1 % ID/g
same,Drug uptake,Brain [33],0.12 % ID/g
same,logD,[1],3.2
same,Drug uptake,Rattus norvegicus [34],0.14 % ID/g
same,Drug uptake,Rattus norvegicus [35],0.13 % ID/g
same,Drug uptake,Rattus norvegicus [36],0.13 % ID/g
same,Drug uptake,Rattus norvegicus [37],0.14 % ID/g
same,Drug uptake,Thalamus [38],0.1 % ID/g
same,Drug uptake,Striatum [39],0.12 % ID/g
same,Drug uptake,Blood [40],0.13 % ID/g
same,Drug uptake,Rattus norvegicus [41],0.1 % ID/g
same,Drug uptake,Striatum [42],0.11 % ID/g
same,Drug uptake,Blood [43],0.18 % ID/g
same,Drug uptake,Rattus norvegicus [44],0.11 % ID/g
same,Drug uptake,Hippocampus [45],0.11 % ID/g
same,Drug uptake,Rattus norvegicus [46],0.11 % ID/g
